Hits are enriched below; roughly 2.1% of the tested compounds scored in any of these assays.
Mot1-301 SUMO: yeast Mot1-301 growth rescue at high temperature, primary screen, SUMOylation pathway inhibitor project, S. cerevisiae, ATP luminescence, 38.5C. S. cerevisiae Mot1-301 growth rescue; percent above DMSO median, 100 means doubled. growth rescue, % at 18.8 µM. actives 1% (n = 320,000);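 active = every valid replicate shows activation above 250% relative to neutral control wells; inactive = the rest, any valid replicate at or below 250%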;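 note: OY570 slx delta 5 strain wells were the positive control but not used for scaling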
Cardiac RTF inh: cardiac RTF calcium sensitivity inhibitors, primary screen, biochemical, IANBD-TnC fluorescence, EC70 calcium; inhibition, % at 7.15 µM; Troponin I, cardiac muscle (Homo sapiens) + Troponin T, cardiac muscle (Homo sapiens) + …; AID 493244, 2011; actives 0.12% (n = 340,000); IANBD-labeled cardiac RTF, Ca2+ fluorescence;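 active = inhibition above the mean inhibition of all tested compounds plus 3 SD, cut at about 17% in these data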;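 note: assay run at fixed EC70 calcium of 1.6 mM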
cardiac RTF act: cardiac RTF calcium sensitivity activators, primary screen, biochemical, IANBD-TnC fluorescence, EC20 calcium. IANBD-labeled TnC RTF fluorescence at EC20 calcium; 0% EC20 calcium, 100% full calcium. Troponin I, cardiac muscle (Homo sapiens) + Troponin T, cardiac muscle (Homo sapiens) + …. activation, % at 7.2 µM. actives 0.24% (n = 340,000);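 active = activation above the mean over all tested compounds plus 3 SD, cut at about 30% in these data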;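 note: rise in fluorescence read as greater calcium sensitivity of cardiac thin filaments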
Efflux pump mplx: inhibitors of Candida efflux pumps in yeast, primary screen, S. cerevisiae, Nile Red, multiplex; inhibition, % at 10 µM; actives 0.44% (n = 330,000); S. cerevisiae Candida pump triplex;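 active = plate passing quality check with inhibition over a set limit, or well fluorescence over plate mean plus 4 SD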;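 note: Nile Red retained in pooled yeast measured as flow cytometry median fluorescence; 0% = buffer negative control and 100% = Enniatin B positive control; higher means more Nile Red kept so more efflux inhibition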
UCH37 inh: inhibitors of human UCH37 deubiquitinase, primary screen, biochemical, Ub-AMC cleavage, fluorescence; Ubiquitin carboxyl-terminal hydrolase isozyme L5 (Homo sapiens), Q9Y5K5; purified proteasome/UCH37; inhibition, % (test concentration not listed); actives 0.33% (n = 330,000); AID 588478, 2011;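 active = mean inhibition over replicate wells above about 20%, limit read from the data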;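 note: 0% = compound-free wells with enzyme and 100% = wells lacking proteasome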
Target sequence (Q9Y5K5 whole entry, looked up): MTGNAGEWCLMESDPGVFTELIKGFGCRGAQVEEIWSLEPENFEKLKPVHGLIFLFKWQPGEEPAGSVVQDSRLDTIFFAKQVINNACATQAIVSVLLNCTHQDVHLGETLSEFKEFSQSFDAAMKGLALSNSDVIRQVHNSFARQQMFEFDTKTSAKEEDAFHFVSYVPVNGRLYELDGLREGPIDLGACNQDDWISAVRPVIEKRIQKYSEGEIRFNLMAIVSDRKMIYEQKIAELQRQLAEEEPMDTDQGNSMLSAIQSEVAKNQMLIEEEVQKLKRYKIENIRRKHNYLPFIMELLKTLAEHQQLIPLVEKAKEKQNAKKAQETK
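Test system – human UCH37 enzyme supplied as purified proteasome complex · Incubation – 30 min preincubation with enzyme, 25 min cleavage at room temperature · Detection – AMC fluorescence from Ub-AMC cleavage, excitation 355 nm, emission 460 nm · Benchmarks – no-proteasome wells (full inhibition) and compound-free wells (no inhibition)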
ARNT TACC3 PPI: disruptors of ARNT/TACC3 protein interaction, primary screen, biochemical, AlphaScreen, single concentration; inhibition, % at 9.99 µM; AlphaScreen His-ARNT PAS-B/GST-TACC3 binding, luminescence; TACC3 fragment carries E629A point mutation; AID 623870, 2012; actives 0.66% (n = 390,000);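 active = mean inhibition of replicates at least 50% and at least half of replicates each reaching 50%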;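 note: 0% = complete ARNT plus TACC3 wells and 100% = ARNT alone without TACC3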
* marks the source's active call; other numbers are inactive results; . = not tested or not shown; + = active, no number.

SMILES	Mot1-301 SUMO	Cardiac RTF inh	cardiac RTF act	Efflux pump mplx	UCH37 inh	ARNT TACC3 PPI
O=C(O)c1cccc(N2C(=O)c3ccc4c5c(ccc(c35)C2=O)C(=O)N(c2cccc(C(=O)O)c2)C4=O)c1	12	-6	8	0	16	7
CNc1nc(OC)nc(N2CCOCC2)n1	12	2	-1	0	-2	.
COc1cc2c(cc1OC)-c1cc(NC3CCCCC3)nc(=O)n1CC2	90	-9	-4	0	-3	46*
Brc1ccccc1-n1nnc(-c2nccs2)n1	10	-15	3	.	25*	1
COc1ccc(C=NNc2snc(SC)c2C#N)cc1OC	.	.	.	.	-7	.
Cc1sccc1C=NNC(=O)c1ccco1	.	.	.	.	14	.
Cc1cc(Nc2ccc(Cl)cc2)n(-c2ccccc2)n1	-10	0	-5	0	4	0
Cc1ccc(Nc2nc(N)nc(CN3CCN(Cc4ccc5c(c4)OCO5)CC3)n2)cc1Cl	1	-2	-2	0	5	18
CCOc1ccc(C(Nc2cccnc2)c2cc(Cl)c3cccnc3c2O)cc1 (stereo not drawn)	-5	-10	-5	0	22*	-117
COc1ccnc(CSC(N)=Nc2ccc(F)cc2)c1	-16	-13	4	0	7	82*
Cc1cc(C(=O)NN=Cc2cccnc2)cs1	.	.	.	.	3	.
Cc1cc(C)n2[nH]c(=O)c(N=Nc3ccc(S(N)(=O)=O)cc3)c2n1	10	5	-3	0	25*	5
O=C(C=NO)NCCCN1CCOCC1	.	.	.	.	2	.
CN(C)S(=O)(=O)c1cccc(NC(=S)NN=CC2CC=CCC2)c1 (stereo not drawn)	.	.	.	.	3	.
CC(C)NC(=S)NN=Cc1ccc2c(c1)OCCO2	.	.	.	.	9	.
Cc1cccc(-c2cc(C(=O)Nc3sc(C)c(C)c3C(N)=O)c3ccccc3n2)c1	-12	1	-3	0	-2	.
CCCCCCC(=O)NN=C1CCCc2ccccc21	.	.	.	.	1	.
CCNc1nc(Oc2ccc(F)cc2)cc(C(F)(F)F)n1	943*	0	0	0	4	-1
COCCNC(=S)Nc1cc(OC)c(OC)cc1C#N	.	-3	2	.	2	50*
COC(=O)NN=C1CCCc2c(C)cc(C)cc21	.	.	.	.	1	.
O=C(CNC(=O)c1ccc(Cl)cc1)NCCCn1ccnc1	3	-1	0	0	4	3
CCCCc1cc(=O)oc2cc(OCC(=O)N[C@@H](Cc3ccccc3)C(=O)O)ccc12	523*	3	2	0	-24	-4
N[C@@H](C(=O)N[C@@H]1C(=O)N2C(C(=O)O)=C(Cl)CS[C@H]12)c1ccccc1	-22	-16	4	0	1	40*
c1ccc(CSc2ccc(-c3ccccn3)nn2)cc1	122	-3	3	0	4	65*
COc1ccc(C(=O)ON=C2CCCc3nonc32)cc1	.	.	.	.	1	.
SMILES	Mot1-301 SUMO	Cardiac RTF inh	cardiac RTF act	Efflux pump mplx	UCH37 inh	ARNT TACC3 PPI
Cc1ccc(S(=O)(=O)NNC(=O)c2ccncc2)cc1	4	-4	-1	0	3	-5
Cc1cc(N2CCCC2)ccc1/C=C1\NC(=S)N(C)C1=O	9	-119	53*	0	3	4
CCOC(=O)c1sc(NC(=O)CSc2nc(C)cc(C)n2)c(C#N)c1C	165	5	-2	0	6	-29
O=C(Nc1ccc(N2CCCCC2)cc1)c1cccnc1	-12	7	0	0	29*	2
Oc1c(CN2CCCCC2)cc(COCc2ccccc2)c2cccnc12	-6	8	-1	0	.	62*
O=C(COC(=O)c1ccncc1)Nc1cc(Cl)c(Cl)cc1Cl	4	.	.	0.8*	.	.
CCN1/C(=C/C=C2/SC(=Nc3cccc4ncccc34)N(C)C2=O)Sc2ccccc21	.	-28	41*	.	8	-3
CN(C)c1ccc(/C=C(\C#N)C(=O)Nc2nc3c(s2)CCN(Cc2ccccc2)C3)cc1	-13	-67	83*	0	7	-3
CCCCCCCCCCn1ccc(=N)cc1	-7	1	-2	1	4	-6
Cn1cccc1CC(=O)NN=Cc1ccccc1	.	.	.	.	2	.
Cc1ccc(S(=O)(=O)c2c(C)cc(C)nc2Oc2cccc(C(F)(F)F)c2)cc1	.	-7	-4	0	1	+
CC(=NNC(=S)Nc1cccc(C)c1)c1ccccn1	.	-14	-2	.	.	-4
CCN1CCN(C(=S)NC(=O)/C=C/c2cccs2)CC1	676*	2	6	0	7	-4
S=c1c2c(nc3nc[nH]n13)CCC2	-17	-12	2	0	8	35*
C[C@@H]1CCCCO[C@H](CN(C)S(=O)(=O)c2cccs2)[C@@H](C)CN([C@@H](C)CO)C(=O)c2cc(NS(C)(=O)=O)ccc2O1	.	.	.	.	.	+
CSc1nc(N(C)C)nc(N(C#N)CCOC(C)=O)n1	656*	-11	9	0	3	13
